From ChEMBL document CHEMBL1275526, “Differential azole antifungal efficacies contrasted using a Saccharomyces cerevisiae strain humanized for sterol 14 alpha-demethylase at the homologous locus” (2008)
Values after ≈ are worked out from the molar mass of the structure shown.

Legend:
Assay type in all cases: functional
Saccharomyces cerevisiae [1] = experiment: Antifungal activity against Saccharomyces cerevisiae BY4741 harboring human CYP51 assessed as growth rate at 2 ug/ml (reference value: 0.157%); conditions: at 2 µg/mL
Saccharomyces cerevisiae [2] = experiment: Antifungal activity against Saccharomyces cerevisiae BY4741 harboring human CYP51 by broth microdilution method
Outline: (§1)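 Adapted CLSI M-27A broth microdilution for S. cerevisiae, run in triplicate. Overnight cultures were diluted in YM, pH 7.0, to 2.5 x 10^3 cells/ml, with drug diluted in YM over 0 to 16 or 0 to 128 µg/ml depending on azole. Plates were incubated 48 h at 30°C. MIC was the concentration giving 80% growth inhibition.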

Saccharomyces cerevisiae [3] = experiment: Antifungal activity against Saccharomyces cerevisiae BY4741 harboring human CYP51 assessed as growth rate at 1 ug/ml (reference value: 0.157%); conditions: at 1 µg/mL
Saccharomyces cerevisiae [4] = experiment: Antifungal activity against Saccharomyces cerevisiae BY4741 harboring human CYP51 assessed as growth rate at 0.5 ug/ml (reference value: 0.157%); conditions: at 0.5 µg/mL
Saccharomyces cerevisiae [5] = experiment: Antifungal activity against Saccharomyces cerevisiae BY4741 assessed as growth rate at 2 ug/ml (reference value: 0.144%)
Saccharomyces cerevisiae [6] = experiment: Antifungal activity against Saccharomyces cerevisiae BY4741 assessed as growth rate at 1 ug/ml (reference value: 0.144%)
Saccharomyces cerevisiae [7] = experiment: Antifungal activity against Saccharomyces cerevisiae BY4741 assessed as growth rate at 0.5 ug/ml (reference value: 0.144%)
Saccharomyces cerevisiae [8] = experiment: Antifungal activity against wild-type Saccharomyces cerevisiae BY4741 by broth microdilution method; outline: as §1
Saccharomyces cerevisiae [9] = experiment: Antifungal activity against Saccharomyces cerevisiae BY4741 harboring human CYP51 assessed as growth rate at 16 ug/ml (reference value: 0.157%); conditions: at 16 µg/mL
Saccharomyces cerevisiae [10] = experiment: Antifungal activity against Saccharomyces cerevisiae BY4741 harboring human CYP51 assessed as accumulation of 14-alpha-methylergosta-8,24(28)-dien-3beta-6alpha-diol at 0.25 ug/ml
Saccharomyces cerevisiae [11] = experiment: Antifungal activity against wild-type Saccharomyces cerevisiae BY4741 assessed as accumulation of 14-alpha-methylergosta-8,24(28)-dien-3beta-6alpha-diol at 0.25 ug/ml
Saccharomyces cerevisiae [12] = experiment: Antifungal activity against wild-type Saccharomyces cerevisiae BY4741 assessed as accumulation of lanosterol at 0.25 ug/ml (reference value: 17+/- 1.22 %)
Saccharomyces cerevisiae [13] = experiment: Antifungal activity against wild-type Saccharomyces cerevisiae BY4741 assessed as accumulation of ergosterol at 0.25 ug/ml (reference value: 57+/- 1.00 %)
Saccharomyces cerevisiae [14] = experiment: Antifungal activity against Saccharomyces cerevisiae BY4741 harboring human CYP51 assessed as growth rate at 8 ug/ml (reference value: 0.157%); conditions: at 8 µg/mL
Saccharomyces cerevisiae [15] = experiment: Antifungal activity against Saccharomyces cerevisiae BY4741 assessed as growth rate at 0.25 ug/ml (reference value: 0.144%)
Saccharomyces cerevisiae [16] = experiment: Antifungal activity against Saccharomyces cerevisiae BY4741 assessed as growth rate at 0.125 ug/ml (reference value: 0.144%)
Saccharomyces cerevisiae [17] = experiment: Antifungal activity against Saccharomyces cerevisiae BY4741 assessed as growth rate at 4 ug/ml (reference value: 0.144%)
Saccharomyces cerevisiae [18] = experiment: Antifungal activity against Saccharomyces cerevisiae BY4741 assessed as growth rate at 16 ug/ml (reference value: 0.144%)
Saccharomyces cerevisiae [19] = experiment: Antifungal activity against Saccharomyces cerevisiae BY4741 assessed as growth rate at 8 ug/ml (reference value: 0.144%)
Saccharomyces cerevisiae [20] = experiment: Antifungal activity against Saccharomyces cerevisiae BY4741 harboring human CYP51 assessed as growth rate at 0.25 ug/ml (reference value: 0.157%); conditions: at 0.25 µg/mL
Saccharomyces cerevisiae [21] = experiment: Antifungal activity against Saccharomyces cerevisiae BY4741 harboring human CYP51 assessed as growth rate at 0.125 ug/ml (reference value: 0.157%); conditions: at 0.125 µg/mL
Saccharomyces cerevisiae [22] = experiment: Antifungal activity against Saccharomyces cerevisiae BY4741 harboring human CYP51 assessed as growth rate at 4 ug/ml (reference value: 0.157%); conditions: at 4 µg/mL
Saccharomyces cerevisiae [23] = experiment: Antifungal activity against Saccharomyces cerevisiae BY4741 harboring human CYP51 assessed as accumulation of lanosterol at 0.25 ug/ml (reference value: 23+/- 1.08 %)
Saccharomyces cerevisiae [24] = experiment: Antifungal activity against Saccharomyces cerevisiae BY4741 harboring human CYP51 assessed as accumulation of ergosterol at 0.25 ug/ml (reference value: 54+/- 0.82 %)
Saccharomyces cerevisiae [25] = experiment: Antifungal activity against Saccharomyces cerevisiae BY4741 harboring human CYP51 assessed as accumulation of 14-alpha-methylergosta-8,24(28)-dien-3beta-6alpha-diol at 4 ug/ml
Saccharomyces cerevisiae [26] = experiment: Antifungal activity against Saccharomyces cerevisiae BY4741 harboring human CYP51 assessed as accumulation of lanosterol at 4 ug/ml (reference value: 23+/- 1.08 %)
Saccharomyces cerevisiae [27] = experiment: Antifungal activity against Saccharomyces cerevisiae BY4741 harboring human CYP51 assessed as accumulation of ergosterol at 4 ug/ml (reference value: 54+/- 0.82 %)
Saccharomyces cerevisiae [28] = experiment: Antifungal activity against wild-type Saccharomyces cerevisiae BY4741 assessed as accumulation of 14-alpha-methylergosta-8,24(28)-dien-3beta-6alpha-diol at 4 ug/ml
Saccharomyces cerevisiae [29] = experiment: Antifungal activity against wild-type Saccharomyces cerevisiae BY4741 assessed as accumulation of lanosterol at 4 ug/ml (reference value: 17+/- 1.22 %)
Saccharomyces cerevisiae [30] = experiment: Antifungal activity against wild-type Saccharomyces cerevisiae BY4741 assessed as accumulation of ergosterol at 4 ug/ml (reference value: 57+/- 1.00 %)
Saccharomyces cerevisiae [31] = experiment: Antifungal activity against Saccharomyces cerevisiae BY4741 harboring human CYP51 assessed as accumulation of 14-alpha-methylergosta-8,24(28)-dien-3beta-6alpha-diol at 16 ug/ml
Saccharomyces cerevisiae [32] = experiment: Antifungal activity against Saccharomyces cerevisiae BY4741 harboring human CYP51 assessed as accumulation of lanosterol at 16 ug/ml (reference value: 23+/- 1.08 %)
Saccharomyces cerevisiae [33] = experiment: Antifungal activity against Saccharomyces cerevisiae BY4741 harboring human CYP51 assessed as accumulation of ergosterol at 16 ug/ml (reference value: 54+/- 0.82 %)
Saccharomyces cerevisiae [34] = experiment: Antifungal activity against wild-type Saccharomyces cerevisiae BY4741 assessed as accumulation of 14-alpha-methylergosta-8,24(28)-dien-3beta-6alpha-diol at 16 ug/ml
Saccharomyces cerevisiae [35] = experiment: Antifungal activity against wild-type Saccharomyces cerevisiae BY4741 assessed as accumulation of lanosterol at 16 ug/ml (reference value: 17+/- 1.22 %)
Saccharomyces cerevisiae [36] = experiment: Antifungal activity against Saccharomyces cerevisiae BY4741 harboring human CYP51 assessed as accumulation of 14-alpha-methylergosta-8,24(28)-dien-3beta-6alpha-diol at 8 ug/ml
Saccharomyces cerevisiae [37] = experiment: Antifungal activity against Saccharomyces cerevisiae BY4741 harboring human CYP51 assessed as accumulation of ergosterol at 8 ug/ml (reference value: 54+/- 0.82 %)
Saccharomyces cerevisiae [38] = experiment: Antifungal activity against wild-type Saccharomyces cerevisiae BY4741 assessed as accumulation of 14-alpha-methylergosta-8,24(28)-dien-3beta-6alpha-diol at 8 ug/ml
Saccharomyces cerevisiae [39] = experiment: Antifungal activity against wild-type Saccharomyces cerevisiae BY4741 assessed as accumulation of lanosterol at 8 ug/ml (reference value: 17+/- 1.22 %)
Saccharomyces cerevisiae [40] = experiment: Antifungal activity against wild-type Saccharomyces cerevisiae BY4741 assessed as accumulation of ergosterol at 8 ug/ml (reference value: 57+/- 1.00 %)

Compound	Activity (Saccharomyces cerevisiae [1])	MIC (Saccharomyces cerevisiae [2])	Activity (Saccharomyces cerevisiae [3])	Activity (Saccharomyces cerevisiae [4])	Activity (Saccharomyces cerevisiae [5])	Activity (Saccharomyces cerevisiae [6])	Activity (Saccharomyces cerevisiae [7])	MIC (Saccharomyces cerevisiae [8])	Activity (Saccharomyces cerevisiae [9])	Activity (Saccharomyces cerevisiae [14])	Activity (Saccharomyces cerevisiae [17])	Activity (Saccharomyces cerevisiae [18])	Activity (Saccharomyces cerevisiae [19])	Activity (Saccharomyces cerevisiae [22])	further results
Clc1ccccc1C(c1ccccc1)(c1ccccc1)n1ccnc1 [CLOTRIMAZOLE]	0.169%	8 µg/mL (≈ 23.2 µM)	0.173%	0.162%	0.088%	0.123%	0.11%	8 µg/mL (≈ 23.2 µM)	–	–	–	–	–	–	–
C[C@@H](c1ncncc1F)[C@](O)(Cn1cncn1)c1ccc(F)cc1F [VORICONAZOLE]	0.154%	> 128 µg/mL	0.156%	0.153%	0.051%	0.039%	0.046%	0.125 µg/mL (≈ 0.358 µM)	0.159%	0.168%	0.043%	0.039%	0.043%	0.154%	Activity (Saccharomyces cerevisiae [10]): 4%; Activity (Saccharomyces cerevisiae [11]): 24%; Activity (Saccharomyces cerevisiae [12]): 35%; Activity (Saccharomyces cerevisiae [13]): 10%; Activity (Saccharomyces cerevisiae [15]): 0.046%; Activity (Saccharomyces cerevisiae [16]): 0.057%; Activity (Saccharomyces cerevisiae [20]): 0.159%; Activity (Saccharomyces cerevisiae [21]): 0.157%; Activity (Saccharomyces cerevisiae [23]): 27%; Activity (Saccharomyces cerevisiae [24]): 49%
CC(=O)N1CCN(c2ccc(OCC3COC(Cn4ccnc4)(c4ccc(Cl)cc4Cl)O3)cc2)CC1 (stereo not drawn) [KETOCONAZOLE]	0.188%	8 µg/mL (≈ 15.1 µM)	–	–	0.088%	–	–	1 µg/mL (≈ 1.88 µM)	–	0.119%	0.06%	–	0.039%	0.204%	Activity (Saccharomyces cerevisiae [25]): 7%; Activity (Saccharomyces cerevisiae [26]): 27%; Activity (Saccharomyces cerevisiae [27]): 51%; Activity (Saccharomyces cerevisiae [28]): 19%; Activity (Saccharomyces cerevisiae [29]): 35%; Activity (Saccharomyces cerevisiae [30]): 12%
Clc1ccc(COC(Cn2ccnc2)c2ccc(Cl)cc2Cl)c(Cl)c1 (stereo not drawn) [MICONAZOLE]	0.167%	8 µg/mL (≈ 19.2 µM)	0.141%	0.174%	0.023%	0.034%	0.024%	8 µg/mL (≈ 19.2 µM)	–	–	–	–	–	–	–
OC(Cn1cncn1)(Cn1cncn1)c1ccc(F)cc1F [FLUCONAZOLE]	–	> 128 µg/mL	–	–	–	–	–	8 µg/mL (≈ 26.1 µM)	0.171%	0.16%	–	0.03%	0.036%	–	Activity (Saccharomyces cerevisiae [31]): 6%; Activity (Saccharomyces cerevisiae [32]): 24%; Activity (Saccharomyces cerevisiae [33]): 46%; Activity (Saccharomyces cerevisiae [34]): 29%; Activity (Saccharomyces cerevisiae [35]): 42%
Clc1ccc(COC(Cn2ccnc2)c2ccc(Cl)cc2Cl)cc1 (stereo not drawn) [ECONAZOLE]	–	8 µg/mL (≈ 21 µM)	0.157%	–	–	0.084%	–	8 µg/mL (≈ 21 µM)	–	–	–	–	–	–	–
CCC(C)n1ncn(-c2ccc(N3CCN(c4ccc(OCC5COC(Cn6cncn6)(c6ccc(Cl)cc6Cl)O5)cc4)CC3)cc2)c1=O (stereo not drawn) [ITRACONAZOLE]	0.17%	> 128 µg/mL	0.176%	0.166%	0.044%	0.042%	0.042%	1 µg/mL (≈ 1.42 µM)	0.136%	0.164%	0.039%	0.035%	0.036%	0.136%	Activity (Saccharomyces cerevisiae [36]): 5%; Activity (Saccharomyces cerevisiae [37]): 52%; Activity (Saccharomyces cerevisiae [38]): 24%; Activity (Saccharomyces cerevisiae [39]): 42%; Activity (Saccharomyces cerevisiae [40]): 6%
